Reference: ChEMBL document CHEMBL1130594, “Thalidomide analogs and PDE4 inhibition” (Bioorg Med Chem Lett, 1998)

Experiments:
PBMC [1] = experiment: Inhibition of LPS stimulated Tumor Necrosis Factor-alpha (TNF-alpha) release by human PBMC, cytotoxic at 10 and 100 uM; assay type: functional, cell-based
Phosphodiesterase 4 [2] = target: T1, Phosphodiesterase 4 (Homo sapiens, UniProt P27815+Q08499+Q07343+Q08493); experiment: Inhibition of phosphodiesterase 4 from U937 cells; assay type: cell-based; settings: u-937
Phosphodiesterase 4 [3] = target: T1, Phosphodiesterase 4; experiment: Inhibition of PDE4 enzyme from U937 cells; assay type: cell-based; settings: u-937
Summary of the method: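 Crude PDE4 from U937 cells: lysate supernatant run on Sephacryl S-200, rolipram-sensitive fractions pooled. Assay in 50 mM Tris-HCl pH 7.5, 5 mM MgCl2, 1 µM cAMP (1% 3H-cAMP), varying inhibitor, <15% substrate consumed; 30 °C, 30 min. Boiled, snake-venom treated, AG1-X8 resin, aqueous phase counted. Duplicates, % of control; IC50 by variable-slope nonlinear regression, three independent experiments.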

PBMC [4] = experiment: (§1) Inhibition of LPS stimulated Tumor Necrosis Factor-alpha (TNF-alpha) release by human PBMC; assay type: functional, cell-based
PBMC [5] = experiment: as §1

SMILES	IC50 (PBMC [1])	IC50 (Phosphodiesterase 4 [2])	IC50 (Phosphodiesterase 4 [3])	IC50 (PBMC [4])	IC50 (PBMC [5])
COC(=O)CC(c1ccc(OC)c(OC)c1)N1C(=O)c2c(F)c(F)c(F)c(F)c2C1=O (configuration not stated)	260 nM	4700 nM			
CCOc1cc(C(CC#N)N2C(=O)c3ccccc3C2=O)ccc1OC (configuration not stated)			130 nM	120 nM	
COc1ccc(C(CC#N)N2C(=O)c3ccccc3C2=O)cc1OC (configuration not stated)			1300 nM	1700 nM	
COc1ccc(C(CC#N)N2C(=O)c3ccccc3C2=O)cc1OC1CCCC1 (configuration not stated)			350 nM	1600 nM	
CCOc1cc(C(CC(N)=O)N2C(=O)c3ccccc3C2=O)ccc1OC (configuration not stated)			2000 nM	2700 nM	
CCOc1cc(C(CC(=O)OC)N2C(=O)c3ccccc3C2=O)ccc1OC (configuration not stated)			230 nM	700 nM	
COC(=O)CC(c1ccc(OC)c(OC)c1)N1C(=O)c2ccccc2C1=O (configuration not stated)			2500 nM	2900 nM	
CCOc1cc(C(CC(=O)OC)N2C(=O)c3c(F)c(F)c(F)c(F)c3C2=O)ccc1OC (configuration not stated)	380 nM	2200 nM			
COc1ccc(C(CC(N)=O)N2C(=O)c3ccccc3C2=O)cc1OC (configuration not stated)			9400 nM	13000 nM	
COC(=O)CC(c1ccc(OC)c(OC2CCCC2)c1)N1C(=O)c2ccccc2C1=O (configuration not stated)			1700 nM	1600 nM	
COC(=O)CC(c1ccc(OC)c(OC2CC3CCC2C3)c1)N1C(=O)c2ccccc2C1=O (configuration not stated)			740 nM	2400 nM	
COc1ccc(C(CC(N)=O)N2C(=O)c3ccccc3C2=O)cc1OC1CCCC1 (configuration not stated) [CDC-801]			1100 nM	2500 nM	
COc1ccc(C2CNC(=O)C2)cc1OC1CCCC1 (configuration not stated) [ROLIPRAM]					150 nM
O=C1CCC(N2C(=O)c3ccccc3C2=O)C(=O)N1 (configuration not stated) [THALIDOMIDE]			> 500000 nM	~200000 nM	
